Data set [1] has as its target T1, Glycine receptor subunit alpha-3 (Homo sapiens, UniProt O75311).
T1 sequence (O75311 whole entry): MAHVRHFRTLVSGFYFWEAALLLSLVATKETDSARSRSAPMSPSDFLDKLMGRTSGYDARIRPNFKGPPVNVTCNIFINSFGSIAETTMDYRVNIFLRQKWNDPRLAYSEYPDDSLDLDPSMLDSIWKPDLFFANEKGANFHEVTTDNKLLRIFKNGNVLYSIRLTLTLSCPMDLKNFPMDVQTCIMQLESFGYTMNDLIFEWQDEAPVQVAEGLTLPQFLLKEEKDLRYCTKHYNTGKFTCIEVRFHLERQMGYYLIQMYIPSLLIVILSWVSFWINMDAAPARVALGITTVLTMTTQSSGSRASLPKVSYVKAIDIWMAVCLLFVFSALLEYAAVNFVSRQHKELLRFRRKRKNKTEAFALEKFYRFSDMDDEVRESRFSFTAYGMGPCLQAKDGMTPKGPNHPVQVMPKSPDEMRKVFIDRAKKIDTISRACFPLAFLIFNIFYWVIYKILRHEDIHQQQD
The data set can be described thus: Binding affinity to human glycine alpha3 receptor expressed in HEK293T cells by SPR assay. Set-up: species or system HEK-293T. For orientation: Surface plasmon resonance follows binding to a sensor surface in real time, without labels.

Data set [2] concerns the target Glycine receptor alpha-3/beta (Homo sapiens) (UniProt O75311+P48167). As to the kind of experiment: Positive allosteric modulation of human glycine alpha3beta receptor expressed in HEK293T cells assessed as compound concentration required to induce up to 3-fold leftward shift in glycine-induced increase in chloride ion flux after 4 mins by Schild plot analysis. The class given is cell-based. Summed up: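 HEK293T cells stably expressing human GlyRα3β, ~12000 cells/well, plated overnight and loaded with membrane potential blue dye. Glycine 1:2 dilution series premixed with compound at varying concentrations in HEPES/NaCl/mannitol buffer, pH 7.4. FLIPR fluorescence read 4 min and processed as AUC over baseline. mEC₃ is the lowest tested concentration giving a ≥3-fold leftward shift of glycine EC₅₀.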

For data set [3], the system named is Mus musculus. The data set can be described thus: Antiallodynic activity in mouse model of spared nerve injury-induced tactile allodynia assessed as tactile threshold at 20 mg/kg, po measured 60 mins post dose by Von Frey filament assay (reference value: 0.82 +/- 0.19 g). The class given is functional.
The nature of data set [4]: Ratio of unbound Cmax in mouse brain to EC50 for glycine alpha3 receptor in mouse model of spared nerve injury-induced tactile allodynia at 20 mg/kg, po.
Data set [5] concerns the target T1, Glycine receptor subunit alpha-3. As to the kind of experiment: Positive allosteric modulation of human glycine alpha3 receptor expressed in HEK293T cells assessed as potentiation of glycine-induced increase in chloride ion flux after 4 mins by membrane potential blue dye based FLIPR assay. The class given is cell-based, HEK-293T.
For data set [6], the system named is human BCRP. As to the kind of experiment: Efflux ratio of passive apparent permeability in MDCK cells harboring human BCRP. The settings on record: dog. The format is ADME, cell-based, Canis lupus familiaris. The method in brief: (§1)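 Bidirectional transport at 5 μM, in triplicate, across MDCK cells carrying control vector, human MDR1 or human ABCG2 (BCRP). Passive Papp is the mean of both directions in vector-control cells. Efflux ratios come from the MDR1 and BCRP lines.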

Data set [7] can be described thus: Intrinsic clearance in mouse liver microsomes up to 40 mins in presence of NADPH. The format is ADME, microsome. The settings on record: read-out: CLH.
The nature of data set [8]: Ratio of unbound Cmax in mouse brain to EC50 for glycine alpha3 receptor in mouse model of spared nerve injury-induced tactile allodynia at 10 mg/kg, po. The method in brief:
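Mice dosed orally; unbound brain Cmax is total brain concentration × brain fraction unbound, sampled at multiple time points. It is divided by EC₅₀ for potentiation of mouse GlyRα3.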

Data set [9] concerns human MDR1. As to the kind of experiment: Efflux ratio of passive apparent permeability in MDCK cells harboring human MDR1. The format is ADME, cell-based, Canis lupus familiaris. The settings on record: dog. Summed up:
as §1

The species entered for data set [10] is Mus musculus. The data set can be described thus: Ex vivo positive allosteric modulation of glycine receptor in C57BL/6 mouse spinal cord assessed as potentiation of glycine-induced post synaptic current amplitude at 0.5 uM at holding potential of -60 mV after 10 mins in presence of sodium channel inhibitor TTX/AMPA/kainate receptor antagonist CNQX/GABAa receptor antagonist bicuculline/NMDA receptor antagonist APV by electrophysiology method relative to glycine alone. The method in brief: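 Adult mouse spinal cord slices; dorsal horn neurons in laminae I–II were identified histologically and confirmed glycinergic by focal glycine (20 μM) with strychnine (10 μM) reversal. Postsynaptic current amplitude was recorded with glycine 20 μM alone, then with glycine plus compound at 0.5 μM, then with strychnine added. The readout is the mean ratio of PSC amplitude (compound + glycine / glycine alone), n = 5.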

The nature of data set [11]: Oral bioavailability in mouse at 10 mg/kg. The class given is ADME, organism-based. The settings on record: in vivo.
The nature of data set [12]: Passive apparent permeability in MDCK cells. The class given is ADME, cell-based, Canis lupus familiaris. The settings on record: dog. Summed up:
as §1

Data set [13] is described as follows: Intrinsic clearance in human liver microsomes. The settings on record: read-out: CLH. The format is ADME, microsome. For orientation: Liver microsomes are a subcellular fraction often used to study metabolism.
In data set [14] the test system is Plasma. The data set can be described thus: Stability in mouse plasma. The format is ADME, cell-free.
Data set [15] in a line: Drug degradation in neutral buffer at 37 degC after 1 hr. The method in brief: (§2)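 Buffer stability was followed as percent decomposition at three conditions: neutral buffer at 37 °C over 1 h, pH 2 acidic buffer at room temperature, and pH 11 basic buffer at room temperature up to 20 h.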
Data set [16] can be described thus: Drug degradation in pH 11 basic buffer at room temperature measured after 20 hrs. Summed up: as §2
The nature of data set [17]: Chemical stability in pH 2 acidic buffer at room temperature measured immediately. The format is physicochemical. The method in brief:
as §2

The nature of data set [18]: Ratio of unbound Cmax in mouse brain to EC50 for glycine alpha3 receptor in mouse model of spared nerve injury-induced tactile allodynia at 50 mg/kg, po.

Activity calls are given as the source filed them.

As to `CN1C(=O)[C@H]2CN(S(=O)(=O)c3ccc4occc4c3)C[C@H]2c2cnccc21`, the Kd (usually the constant that tells how readily two partners part at equilibrium) in data set [1] is greater than 20000 nM. For the same compound, in data set [2], the MEC was greater than 25 µM. For the same compound, the result in data set [3] was inactive. Also, in [4], the Ratio was determined as 1.9. Also, the EC50 (commonly the concentration needed to bring the measured effect to its halfway point) in [5] was in the range of 20000 to 25000 nM.

As to `CN1C(=O)[C@@H]2CN(S(=O)(=O)c3ccc4occc4c3)C[C@@H]2c2cnccc21`, the Kd in data set [1] is 190 nM. Also, the efflux ratio – broadly, a quotient of directional permeabilities that is used to spot active efflux – in data set [6] was 1.1; in data set [9] it was 1.5. Besides, the microsomal CLint in [7] was determined as 188 µL/min/mg. The MEC in [2] is 0.2 µM. Moreover, the Activity in data set [3] is recorded as 1.53 g. In addition, the Ratio in data set [8] is given as 1.2. The fold change (FC) in data set [10] is 4.4. Besides, in data set [11], the bioavailability (commonly dose-corrected exposure relative to a reference, in per cent) was determined as 100%. For the same compound, the EC50 in [5] was determined as 450 nM. Besides, in data set [12], the Papp – broadly, a coefficient for how fast a substance crosses the barrier – came to 69 ×10⁻⁶ cm/s.

In data set [1], `C[C@H]1[C@H]2C(=O)N(C)c3ccncc3[C@H]2CN1S(=O)(=O)c1ccc2c(c1)OCO2` showed a Kd of 11 nM. Moreover, the results for the microsomal CLint in [7] and in data set [13] were 254 µL/min/mg and 83 µL/min/mg, respectively. Moreover, in data set [2], the MEC worked out at 0.025 µM. For the same compound, the efflux ratio in [9] stood at 1.6. Moreover, in [5], the EC50 is 50 nM. Besides, the apparent permeability (Papp) in data set [12] worked out at 43.1 ×10⁻⁶ cm/s.

Turning to `CN1C(=O)[C@@H]2CN(S(=O)(=O)c3ccc4ocnc4c3)C[C@@H]2c2cnccc21`, the efflux ratio worked out at 1.1 in data set [6] and 3.6 in [9]. Besides, the microsomal CLint in data set [7] turned out to be 73 µL/min/mg. Moreover, the MEC in data set [2] is 0.39 µM. The Stability result in [14] and in data set [17] was “Unstable” in each case. The Drug degradation was found to be 50% in [15] and 30% in [16]. The Papp in data set [12] amounted to 25 ×10⁻⁶ cm/s.

In the case of `CN1C(=O)[C@@H]2CN(S(=O)(=O)c3ccc4c(c3)CCO4)C[C@@H]2c2cnccc21`, the efflux ratio was 1.2 in data set [6] and 4.3 in data set [9]. The microsomal CLint in data set [7] worked out at 225 µL/min/mg. For the same compound, the MEC in data set [2] is 3.1 µM. The Ratio in data set [18] stood at 0.19. Also, the Papp in data set [12] was found to be 50 ×10⁻⁶ cm/s.

The record behind these values is ChEMBL document CHEMBL3992512, “The Discovery and Hit-to-Lead Optimization of Tricyclic Sulfonamides as Potent and Efficacious Potentiators of Glycine Receptors” (J Med Chem, 2017).
